IC50 and Activity data for 13 molecules are collected here from ChEMBL document CHEMBL1667733, “Cytotoxic amide alkaloids from Piper boehmeriaefolium” (J Nat Prod, 2011).

In brackets after ≈: the same amount, converted by molar mass. Activity calls are given as the source filed them. The rule behind the calls is not given here.

This test has as its system HeLa. In words: Cytotoxicity against human HeLa cells after 72 hrs by MTT assay. Type of test: functional, cell-based. Summed up: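 HeLa cells in log-phase growth, harvested with 0.01% trypsin, seeded at 3.0 × 10^3 cells/well and grown overnight at 37 °C in humidified 5% CO2. Six concentrations (100.00, 33.33, 11.11, 3.70, 1.23, 0.41 µg/mL) added in triplicate. After 72 h at 37 °C, MTT added for 3 h more, supernatant removed, DMSO added. Absorbance read at 550 nm against 690 nm reference. Doxorubicin positive control.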
(In general: Tetrazolium assays rely on reduction of a dye to a coloured formazan, in cell work by metabolically active cells.)
In general, IC50 refers to the point on the concentration scale where inhibition reaches its midpoint. A high value points to a need for much substance. For the molecule `O=C(CCCCCCC/C=C/c1ccc2c(c1)OCO2)N1CCCC1`, the half-maximal inhibitory concentration (IC50) was determined as 2.67 µg/mL (≈ 7.77 µM). For the molecule `COc1cccc2c1C(=O)c1c(O)c3c(c(O)c1C2=O)C[C@@](O)(C(=O)CO)C[C@@H]3O[C@H]1C[C@H](N)[C@H](O)[C@H](C)O1` [DOXORUBICIN], half-maximal inhibition (IC50) was put at 0.163 µg/mL (≈ 0.3 µM).

The molecule `O=C(/C=C/C=C/CC/C=C/c1ccc2c(c1)OCO2)N1CCCC1` registered an IC50 of 13.7 µg/mL (≈ 42.2 µM). The same measure, in the same setting: the figure for `O=C(/C=C/C=C\CC/C=C/c1ccc2c(c1)OCO2)N1CCCC1` is 7.42 µg/mL (≈ 22.8 µM). Regarding `COc1cc(CCC(=O)n2cccc2)cc(OC)c1OC`, the result was inactive.

In the case of `CCCCC/C=C/C=C/C=C/C(=O)N1CCCC1`, the outcome was inactive. Molecule `O=C(CC/C=C/CCCC/C=C/c1ccc2c(c1)OCO2)N1CCCC1` had a 50% inhibitory concentration (IC50) of 12.2 µg/mL (≈ 34.3 µM).

`CCCCC/C=C/C=C/C(=O)NCCc1ccc(O)c(OC)c1`: the outcome was inactive. As to `O=C(/C=C/CCCC/C=C/c1ccc2c(c1)OCO2)N1CCCC1` [BRACHYAMIDE B], half-maximal inhibition (IC50) required 15 µg/mL (≈ 45.7 µM). The molecule `O=C(CCCCCC/C=C/c1ccc2c(c1)OCO2)N1CCCC1` showed an IC50 of 17.9 µg/mL (≈ 54.5 µM). The same measure, in the same setting: the figure for `O=C(/C=C/C=C/CCCC/C=C/c1ccc2c(c1)OCO2)N1CCCC1` is 11.6 µg/mL (≈ 32.8 µM). With `COc1cc(CCC(=O)n2cccc2)cc(OC)c1O`, the result was inactive.

As to `CCCCC/C=C/C=C/C(=O)NCC[S+](C)[O-]` (stereo not drawn), the outcome was inactive.
